Measurements collected from several papers.
Lines come from different studies, so protocols differ.
Target: Calcium/calmodulin-dependent protein kinase type 1G (CAMK1G, Homo sapiens, UniProt Q96NX5)

Structure (SMILES)	effect on	method	concentration	remaining binding
N[C@H]1CCN(c2nccc(-c3cnn4ncccc34)n2)C1	binding	competition with immobilised ligand	1 µM	93%
O=C(c1ccc(Nc2ncc(Cl)c(-c3ccc(Cl)s3)n2)cc1)N1CCC(N2CCCC2)CC1	binding	competition with immobilised ligand	1 µM	80%
c1cnn2ncc(-c3ccnc(N4CCC45COC5)n3)c2c1	binding		1 µM	100%
O=C(NCCCN1CCOCC1)c1ccc(Nc2nccc(-c3cc4ccccc4s3)n2)cc1	binding	competition with immobilised ligand	1 µM	98%
C[C@@]1(Cc2ccc(C#N)cc2)C(=O)N(c2cc(Cl)cc(Cl)c2)c2ncc(C(=O)NC3(c4nc(C5CCC5)no4)CC3)n21	cell-free assay	competition with immobilised ligand	1 µM	100%
C=CC(=O)N1CCC(C(=O)NCC(=O)N2CCN(c3nc(-c4cnc(N)nc4C(F)F)nc(N4CCOCC4)n3)CC2)CC1	binding	competition with immobilised ligand	1 µM	100%
COc1cnc(Nc2cccc(S(N)(=O)=O)c2)nc1N1CCN(c2ccccc2)C(=O)C1	binding	competition with immobilised ligand	1 µM	100%
COc1cc(-c2cn(C3CCc4ccccc4N(CC(F)(F)F)C3=O)nn2)ccc1-n1ccc(C)n1 (stereo not shown)	cell-free assay	competition with immobilised ligand	1 µM	100%
COc1ncc2cc3ccccc3nc2c1C#N	cell-free assay	competition with immobilised ligand	5 µM	89%
F[C@@H]1CCN(c2nccc(-c3cnn4ncccc34)n2)C1	binding		1 µM	100%
FC(F)(F)Oc1cccc(-c2cnc3ccc(-c4ccncc4)nn23)c1	cell-free assay	competition with immobilised ligand	5 µM	73%
Cn1nc(C(=O)NCc2ccc(C(=O)O)cc2)cc1-c1ccc2[nH]ccc2c1	cell-free assay	competition with immobilised ligand	0.1 µM	89%
C[C@H]1CCN(c2nccc(-c3cnn4ncccc34)n2)C1	binding		1 µM	97%
COc1cc(-c2cn(C3CCc4c(F)cccc4N(CC(F)(F)F)C3=O)nn2)ccc1-n1cnc(C)c1 (stereo not shown)	cell-free assay	competition with immobilised ligand	1 µM	100%
Cc1cnc(Nc2ccc(C(=O)N3CCC(N4CCCC4)CC3)cc2)nc1-c1cc2ccccc2s1	binding	competition with immobilised ligand	1 µM	68%
CNC(=O)[C@@H]1CC[C@@H](n2c(-c3ccc4cnccc4c3)nc3ccc(C(=O)NCc4cccc(C(N)=O)c4)cc32)C1	binding	competition with immobilised ligand	1 µM	98%
CN(C)c1ncc(F)c(-c2cnn3ncccc23)n1	binding	competition with immobilised ligand	1 µM	96%
N#Cc1ccc(Nc2ccc3[nH]c(=O)[nH]c3c2)c(Cl)c1	cell-free assay	competition with immobilised ligand	1 µM	100%
CN(C)c1nccc(-c2cnn3ncccc23)n1	binding	competition with immobilised ligand	1 µM	92%
COCCOc1nc(-c2ccc(Cl)nc2)nc2c1CN(C(=O)c1ncn3ccccc13)CC2	cell-free assay	competition with immobilised ligand	0.1 µM	100%
C[C@@H](c1ccc(-n2cnc3c(N)ncnc32)cc1)N1CCc2nn(C)c(Cc3ccccc3)c2C1=O	binding	competition with immobilised ligand	0.1 µM	95%
O=C(Nc1c[nH]nc1C(=O)NC1CCNCC1)c1cc(F)cc(F)c1	binding	competition with immobilised ligand	1 µM	83%
